ChEMBL document CHEMBL2375332, “Novel quinolone substituted thiazolidin-4-ones as anti-inflammatory, anticancer agents: design, synthesis and biological screening” (Eur J Med Chem, 2013)
In brackets after ≈: the same amount, converted by molar mass. Activity calls are given as the source filed them. No cut-off for these calls is given here.

Experiments:
[1] = tested on: BT-549; assay: Cytotoxicity against human BT549 cells at 100 ug/ml […] by MTT assay; type: cell-based
[2] = tested on: HeLa; assay: Cytotoxicity against human HeLa cells at 100 ug/ml […] by MTT assay; type: cell-based
[3] = tested on: Rattus norvegicus; assay: Antiinflammatory activity in albino rat assessed as inhibition of carrageenan-induced paw edema at 100 mg/kg, po administered 1 hr prior to carrageenan-challenge measured after 3 hrs relative to control; type: functional
How it was run: (§1)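 Charles Foster albino rats of either sex (150–200 g, pregnant females excluded), six per group, dosed orally; 1 h later 0.2 mL of 1% carrageenan in 0.9% NaCl injected into right hind paw subplantar tissue. Paw volume read by plethysmometer at injection and 3 h later. Control group received carrageenan only. % inhibition = 1–Dt/Dc×100. Mean ± S.D.; one-way ANOVA with Tukey's test.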

[4] = tested on: COLO 205; assay: Induction of apoptosis in human COLO205 cells assessed as zeiosis at IC50 after 48 hrs by Hoechst 33258 staining-based inverted microscopic analysis; type: functional, cell-based
How it was run: (§2)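 COLO-205 cells seeded at 10⁵ cells/ml and grown to 70-80% confluency. Treated at IC₅₀ dose for 48 h. Fixed in 4% formaldehyde for 30 min at room temperature, stained with Hoechst 33258 for 15 min, washed three times with PBS. Imaged by inverted fluorescence microscope (excitation 340-380 nm, emission 465 nm) at 400x and scored for nuclear morphology.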

[5] = Antitumor activity against mouse EAC […] Swiss albino mouse assessed as increase in life span at 100 mg/kg, ip relative to vehicle-treated control; type: functional, Ehrlich; conditions: route intraperitoneal
How it was run: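 Female Swiss albino mice (6–8 weeks), six per group, inoculated i.p. on day 0 with 1×10⁶ viable EAC cells from donor ascites. Drug suspended in 0.25% CMC, given i.p. at 0.1 ml/10 g on days 10–14. Survival was monitored twice daily for 44 days. ILS(%) = [(MST treated/MST control) − 1]×100, where MST is total days survived divided by the number of animals.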

[6] = tested on: COLO 205; assay: Inhibition of NF-kappaB in human COLO205 cells assessed as Bax up-regulation at IC50 after 48 hrs by RT-PCR analysis; type: cell-based
How it was run: (§3)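 About 4x10⁶ COLO-205 cells/well treated at IC₅₀ dose for 48 h. Total RNA extracted with TRI Reagent and quantified. Bcl-2 and Bax measured by RT-PCR against GAPDH (40 cycles: 94 °C, 55 °C, 72 °C). Products run on 1.5% agarose gel and quantified by band densitometry.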

[7] = tested on: BT-549; assay: Cytotoxicity against human BT549 cells after 24 hrs by MTT assay; type: functional, cell-based; conditions: BT-549, 24 h
[8] = tested on: COLO 205; assay: Induction of apoptosis in human COLO205 cells assessed as karyopyknosis at IC50 after 48 hrs by Hoechst 33258 staining-based inverted microscopic analysis; type: functional, cell-based; how it was run: as §2
[9] = tested on: COLO 205; assay: Induction of apoptosis in human COLO205 cells assessed as late apoptotic cells at IC50 after 48 hrs by acridine orange-ethidium bromide staining assay; type: functional, cell-based
How it was run: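 COLO-205 cells seeded at 10⁵ cells/ml, grown 24 h, then treated at IC₅₀ dose for 48 h. Floating and trypsinized adherent cells pooled, spun at 129 g for 5 min and washed in PBS. Stained with 1:1 acridine orange/ethidium bromide and viewed by fluorescence microscopy at 400x (green viable, orange-red apoptotic).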

[10] = tested on: ACHN; assay: Cytotoxicity against human ACHN cells […] by MTT assay; type: functional, cell-based
[11] = Antitumor activity against mouse EAC […] Swiss albino mouse assessed as change in body weight at 100 mg/kg, ip administered on day 10 measured on day 15 (reference value: 22.03 +/- 1.67%); type: functional, Ehrlich; conditions: route intraperitoneal
[12] = tested on: COLO 205; assay: Induction of apoptosis in human COLO205 cells assessed as nuclear fragmentation at IC50 after 48 hrs by Hoechst 33258 staining-based inverted microscopic analysis; type: functional, cell-based; how it was run: as §2
[13] = tested on: HeLa; assay: Cytotoxicity against human HeLa cells after 24 hrs by MTT assay; type: functional, cell-based
[14] = Antitumor activity against mouse EAC […] Swiss albino mouse assessed as change in body weight at 100 mg/kg, ip administered everyday from day 10 to day 14 measured on day 12 (reference value: 22.03 +/- 1.67%); type: functional, Ehrlich; conditions: route intraperitoneal
[15] = tested on: COLO 205; assay: Inhibition of NF-kappaB in human COLO205 cells assessed as Bcl-2 down regulation at IC50 after 48 hrs by RT-PCR analysis; type: cell-based; how it was run: as §3
[16] = tested on: COLO 205; assay: Cytotoxicity against human COLO205 cells […] by MTT assay; type: functional, cell-based
[17] = tested on: Rattus norvegicus; assay: Antiinflammatory activity in albino rat assessed as inhibition of carrageenan-induced paw edema at 10 mg/kg, po administered 1 hr prior to carrageenan-challenge measured after 3 hrs relative to control; type: functional; how it was run: as §1

Row | SMILES | Activity [1] [%] | Activity [2] [%] | inhibition in vivo at 100 mg/kg [3] [%] | other results
1 | Cc1cc(=O)[nH]c2cc(N3C(=O)CSC3c3cccc(O)c3)ccc12 (centres undefined) | 18.522 | 71.485 | 14.3 | –
2 | Cc1cc(=O)[nH]c2cc(N3C(=O)CSC3N3CCOCC3)ccc12 (centres undefined) | 25.274 | 23.662 | 1.75 | –
3 | COc1cc(C2SCC(=O)N2c2ccc3c(C)cc(=O)[nH]c3c2)ccc1O (centres undefined) | 54.11 | 41.028 | 12.4 | –
4 | Cc1cc(=O)[nH]c2cc(N3C(=O)CSC3c3ccc(F)cc3)ccc12 (centres undefined) | 43.311 | 14.231 | 19 | –
5 | Cc1cc(=O)[nH]c2cc(N3C(=O)CSC3c3ccccc3Cl)ccc12 (centres undefined) | 61.394 | 52.496 | 14.5 | –
6 | Cc1cc(=O)[nH]c2cc(N3C(=O)CSC3N3CCCCC3)ccc12 (centres undefined) | 31.949 | 29.394 | 2.77 | –
7 | Cc1cc(=O)[nH]c2cc(N3C(=O)CSC3c3ccccc3[N+](=O)[O-])ccc12 (centres undefined) | 44.953 | 28.316 | 24.1 | –
8 | Cc1ccc(C2SCC(=O)N2c2ccc3c(C)cc(=O)[nH]c3c2)o1 (centres undefined) | 31.114 | 27.453 | 10.1 | –
9 | Cc1cc(=O)[nH]c2cc(N3C(=O)CSC3/C=C/c3ccccc3)ccc12 (centres undefined) | 38.837 | 42.057 | 20.8 | –
10 | Cc1cc(=O)[nH]c2cc(N3C(=O)CSC3c3ccc(Br)o3)ccc12 (centres undefined) | 42.357 | 31.332 | 23.3 | –
11 | Cc1cc(=O)[nH]c2cc(N3C(=O)CSC3c3ccccc3F)ccc12 (centres undefined) | 40.062 | 59.6 | 20.4 | –
12 | Cc1cc(=O)[nH]c2cc(N3C(=O)CSC3c3ccc(N(C)C)cc3)ccc12 (centres undefined) | 29.327 | 33.267 | 13.3 | –
13 | Cc1ccc(C2SCC(=O)N2c2ccc3c(C)cc(=O)[nH]c3c2)s1 (centres undefined) | 22.023 | 31.485 | 15.8 | –
14 | Cc1cc(=O)[nH]c2cc(N3C(=O)CSC3c3ccco3)ccc12 (centres undefined) | 49.658 | 41.188 | 5.16 | –
15 | Cc1cc(=O)[nH]c2cc(N3C(=O)CSC3c3ccccc3O)ccc12 (centres undefined) | 44.328 | 43.168 | 16.4 | –
16 | COc1ccc(C2SCC(=O)N2c2ccc3c(C)cc(=O)[nH]c3c2)cc1 (centres undefined) | 39.334 | 47.326 | 21.4 | –
17 | Cc1cc(=O)[nH]c2cc(N3C(=O)CSC3c3ccc(Br)s3)ccc12 (centres undefined) | 52.34 | 33.267 | 24 | –

Row | SMILES | Activity [1] [%] | Activity [2] [%] | inhibition in vivo at 100 mg/kg [3] [%] | other results
18 | Cc1cc(=O)[nH]c2cc(N3C(=O)CSC3c3cccnc3)ccc12 (centres undefined) | 29.032 | 34.851 | 6.81 | –
19 | Cc1cc(=O)[nH]c2cc(N3C(=O)CSC3c3ccc(Cl)cc3)ccc12 (centres undefined) | 46.201 | 20.198 | 13 | –
20 | Cc1cc(=O)[nH]c2cc(N3C(=O)CSC3c3ccccc3Br)ccc12 (centres undefined) | 38.709 | 44.279 | 14 | –
21 | Cc1cc(=O)[nH]c2cc(N3C(=O)CSC3c3ccc(Br)cc3)ccc12 (centres undefined) | 42.663 | 65.742 | 12.4 | –
22 | Cc1cc(=O)[nH]c2cc(N3C(=O)CSC3c3cccs3)ccc12 (centres undefined) | 63.163 | 83.762 | 18.6 | Activity [4]: Active; Activity [5]: 77.09%; MST [5]: 32.16 days; inhibition [6]: Active; IC50 [7]: 43 µg/mL (≈ 126 µM); Activity [8]: Active; Activity [9]: Active; IC50 [10]: 44.7 µg/mL (≈ 131 µM); Activity [11]: 3.86%; Activity [12]: Active; IC50 [13]: 27.1 µg/mL (≈ 79 µM); Activity [14]: 6.66%; inhibition [15]: Active; IC50 [16]: 20.7 µg/mL (≈ 60.6 µM)
23 | Cc1cc(=O)[nH]c2cc(N3C(=O)CSC3c3ccc([N+](=O)[O-])cc3)ccc12 (centres undefined) | 40.478 | 54.851 | 25.2 | –
24 | Cc1cc(=O)[nH]c2cc(N3C(=O)CSC3c3ccccn3)ccc12 (centres undefined) | 18.028 | 20 | 7.5 | –
25 | COc1ccc(C2SCC(=O)N2c2ccc3c(C)cc(=O)[nH]c3c2)cc1OC (centres undefined) | 31.737 | 30.492 | 20.6 | –
26 | COc1ccc2c(c1)c(CC(=O)O)c(C)n2C(=O)c1ccc(Cl)cc1 [INDOMETHACIN] | – | – | – | inhibition in vivo at 10 mg/kg [17]: 33.2%
27 | Cc1cc(=O)[nH]c2cc(N3C(=O)CSC3c3ccc(O)cc3)ccc12 (centres undefined) | 42.143 | 68.91 | 22.9 | –
28 | Cc1cc(=O)[nH]c2cc(N3C(=O)CSC3c3ccccc3)ccc12 (centres undefined) | 71.578 | 74.85 | 17.8 | Activity [4]: Active; Activity [5]: 60.57%; MST [5]: 29.16 days; inhibition [6]: Active; IC50 [7]: 39.3 µg/mL (≈ 117 µM); Activity [8]: Active; Activity [9]: Active; IC50 [10]: 78.9 µg/mL (≈ 234 µM); Activity [11]: 5.93%; Activity [12]: Active; IC50 [13]: 35.1 µg/mL (≈ 104 µM); Activity [14]: 10.65%; inhibition [15]: Active; IC50 [16]: 31.4 µg/mL (≈ 93.3 µM)
29 | Cc1cc(=O)[nH]c2cc(N3C(=O)CSC3c3cccc(Cl)c3)ccc12 (centres undefined) | 44.849 | 44.158 | 23.3 | –
30 | Cc1cc(=O)[nH]c2cc(N3C(=O)CSC3c3ccncc3)ccc12 (centres undefined) | 22.176 | 20.343 | 7.62 | –
31 | Cc1cc(=O)[nH]c2cc(N3C(=O)CSC3c3cccc(F)c3)ccc12 (centres undefined) | 50.052 | 52.738 | 23.6 | –
32 | O=c1[nH]cc(F)c(=O)[nH]1 [FLUOROURACIL] | – | – | – | IC50 [10]: 9.87 µg/mL (≈ 75.9 µM); IC50 [16]: 4.56 µg/mL (≈ 35.1 µM)
33 | Cc1cc(=O)[nH]c2cc(N3C(=O)CSC3c3cccc(Br)c3)ccc12 (centres undefined) | 40.062 | 56.633 | 22.7 | –
